Reference: ChEMBL document CHEMBL4038284, “Synthesis of novel quinoline-based 4,5-dihydro-1H-pyrazoles as potential anticancer, antifungal, antibacterial and antiprotozoal agents” (Eur J Med Chem, 2017)

What was measured:
Format in all cases: functional
SNB-19 = experiment: Growth inhibition of human SNB19 cells incubated for 48 hrs by sulforhodamine B assay; details: SNB-19, 48 h
Procedure, shortened: (§1)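 NCI-60 panel cells grown in RPMI-1640 with 5% FBS and 2 mM L-glutamine, preincubated 24 h at 37 °C/5% CO2. Time-zero plates were TCA-fixed at compound addition. DMSO stocks were diluted in medium and tested at five final concentrations (100, 10, 1.0, 0.1, 0.01 µM) for 48 h. Cells were TCA-fixed, stained with SRB and read at 515 nm. GI50 = 50% lower net protein increase versus control.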

K562 = experiment: Growth inhibition of human K562 cells incubated for 48 hrs by sulforhodamine B assay; details: K562, 48 h; for CC50: read-out: LC50 (the source's name)
Procedure, shortened: (§2)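 NCI 60-line screen. Cells in RPMI-1640 with 5% FBS and 2 mM L-glutamine, preincubated 24 h, then time-zero plates TCA-fixed. Compounds from DMSO stocks given at five final concentrations (100, 10, 1.0, 0.1, 0.01 µM) for 48 h at 37 °C, 5% CO2. Cells fixed with 10% TCA, SRB-stained, read at 515 nm. GI50 is the concentration giving 50% lower net protein increase versus control.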

A498 = experiment: Growth inhibition of human A498 cells incubated for 48 hrs by sulforhodamine B assay; details: A498, 48 h; for CC50: read-out: LC50 (the source's name); procedure, shortened: as §2
SK-OV-3 = experiment: Growth inhibition of human SKOV3 cells incubated for 48 hrs by sulforhodamine B assay; details: SK-OV-3, 48 h; for CC50: read-out: LC50 (the source's name); procedure, shortened: as §2
MOLT-4 = experiment: Growth inhibition of human MOLT4 cells incubated for 48 hrs by sulforhodamine B assay; details: MOLT-4, 48 h; for CC50: read-out: LC50 (the source's name); procedure, shortened: as §2
SN12C = experiment: Growth inhibition of human SN12C cells incubated for 48 hrs by sulforhodamine B assay; procedure, shortened: as §1
HOP-92 = experiment: Growth inhibition of human HOP92 cells incubated for 48 hrs by sulforhodamine B assay; details: HOP-92, 48 h
Procedure, shortened: (§3)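 Five-dose NCI SRB assay at 100, 10, 1.0, 0.1 and 0.01 μM for 48 h at 37 °C, 5% CO2. Medium was RPMI-1640 with 5% FBS and 2 mM glutamine. Time-zero plates were TCA-fixed at compound addition, A515 read after SRB staining. GI50 was solved from [(Ti−Tz)/(C−Tz)]×100 = 50. Values beyond the tested range are given as > or <.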

786-0 = experiment: Growth inhibition of human 786-0 cells incubated for 48 hrs by sulforhodamine B assay; details: 786-0, 48 h
Procedure, shortened: (§4)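 NCI five-dose SRB assay (100, 10, 1.0, 0.1, 0.01 µM) with 48 h exposure in RPMI-1640 with 5% FBS and 2 mM L-glutamine. Cells fixed with TCA and stained with SRB, read at 515 nm. GI50 is the concentration where [(Ti−Tz)/(C−Tz)]×100 = 50.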

OVCAR-4 = experiment: Growth inhibition of human OVCAR4 cells incubated for 48 hrs by sulforhodamine B assay; details: OVCAR-4, 48 h; procedure, shortened: as §3
BT-549 = experiment: Growth inhibition of human BT549 cells incubated for 48 hrs by sulforhodamine B assay; details: BT-549, 48 h; procedure, shortened: as §4
HOP-62 = experiment: Growth inhibition of human HOP62 cells incubated for 48 hrs by sulforhodamine B assay; details: HOP-62, 48 h; procedure, shortened: as §4
M14 = experiment: Growth inhibition of human M14 cells incubated for 48 hrs by sulforhodamine B assay; details: M14, 48 h; procedure, shortened: as §3
SW-620 = experiment: Growth inhibition of human SW620 cells incubated for 48 hrs by sulforhodamine B assay; details: SW-620, 48 h; procedure, shortened: as §1
CCRF-CEM = experiment: Growth inhibition of human CCRF-CEM cells incubated for 48 hrs by sulforhodamine B assay; details: for CC50: read-out: LC50 (the source's name); procedure, shortened: as §2
T47D = experiment: Growth inhibition of human T47D cells incubated for 48 hrs by sulforhodamine B assay; procedure, shortened: as §1
SF-295 = experiment: Growth inhibition of human SF295 cells incubated for 48 hrs by sulforhodamine B assay; details: SF-295, 48 h; procedure, shortened: as §3
ACHN = experiment: Growth inhibition of human ACHN cells incubated for 48 hrs by sulforhodamine B assay; details: for CC50: read-out: LC50 (the source's name); procedure, shortened: as §2
KM12 = experiment: Growth inhibition of human KM12 cells incubated for 48 hrs by sulforhodamine B assay; details: KM12, 48 h; procedure, shortened: as §3
HCT-116 = experiment: Growth inhibition of human HCT116 cells incubated for 48 hrs by sulforhodamine B assay; details: HCT-116, 48 h; procedure, shortened: as §4
Hs-578T = experiment: Growth inhibition of human Hs578T cells incubated for 48 hrs by sulforhodamine B assay; procedure, shortened: as §3
OVCAR-3 = experiment: Growth inhibition of human OVCAR3 cells incubated for 48 hrs by sulforhodamine B assay; details: OVCAR-3, 48 h; procedure, shortened: as §3
HCC 2998 = experiment: Growth inhibition of human HCC2998 cells incubated for 48 hrs by sulforhodamine B assay; details: HCC 2998, 48 h; procedure, shortened: as §2
NCI-H226 = experiment: Growth inhibition of human NCI-H226 cells incubated for 48 hrs by sulforhodamine B assay; details: NCI-H226, 48 h; for CC50: read-out: LC50 (the source's name); procedure, shortened: as §2
Malme-3M = experiment: Growth inhibition of human MALME-3M cells incubated for 48 hrs by sulforhodamine B assay; procedure, shortened: as §3
SK-MEL-5 = experiment: Growth inhibition of human SK-MEL-5 cells incubated for 48 hrs by sulforhodamine B assay; details: SK-MEL-5, 48 h; for CC50: read-out: LC50 (the source's name); procedure, shortened: as §2
SR = experiment: Growth inhibition of human SR cells incubated for 48 hrs by sulforhodamine B assay; details: for CC50: read-out: LC50 (the source's name); procedure, shortened: as §2
COLO 205 = experiment: Growth inhibition of human COLO205 cells incubated for 48 hrs by sulforhodamine B assay; details: COLO 205, 48 h; procedure, shortened: as §4
HT-29 = experiment: Growth inhibition of human HT-29 cells incubated for 48 hrs by sulforhodamine B assay; details: HT-29, 48 h; procedure, shortened: as §3
[1] = read-out: LC50 (the source's name)

SMILES: COc1cccc2c1C(=O)c1c(O)c3c(c(O)c1C2=O)C[C@@](O)(C(=O)CO)C[C@@H]3O[C@H]1C[C@H](N)[C@H](O)[C@H](C)O1 [DOXORUBICIN]
- GI50 (SNB-19): 40 nM
- GI50 (K562): 190 nM
- CC50 (K562): 100000 nM
- GI50 (A498): 100 nM
- CC50 (A498): 1900 nM
- GI50 (SK-OV-3): 220 nM
- CC50 (SK-OV-3): 100000 nM
- GI50 (MOLT-4): 30 nM
- CC50 (MOLT-4): 100000 nM
- GI50 (SN12C): 70 nM
- GI50 (HOP-92): 100 nM
- GI50 (786-0): 130 nM
- GI50 (OVCAR-4): 370 nM
- GI50 (BT-549): 230 nM
- GI50 (HOP-62): 70 nM
- GI50 (M14): 180 nM
- GI50 (SW-620): 90 nM
- GI50 (CCRF-CEM): 80 nM
- CC50 (CCRF-CEM): 100000 nM
- GI50 (T47D): 60 nM
- GI50 (SF-295): 100 nM
- GI50 (ACHN): 80 nM
- CC50 (ACHN): 100000 nM
- GI50 (KM12): 270 nM
- GI50 (HCT-116): 80 nM
- GI50 (Hs-578T): 330 nM
- GI50 (OVCAR-3): 390 nM
- GI50 (HCC 2998): 260 nM
- GI50 (NCI-H226): 50 nM
- CC50 (NCI-H226): 6400 nM
- GI50 (Malme-3M): 120 nM
- GI50 (SK-MEL-5): 80 nM
- CC50 (SK-MEL-5): 490 nM
- GI50 (SR): 30 nM
- CC50 (SR): 100000 nM
- GI50 (COLO 205): 180 nM
- GI50 (HT-29): 120 nM

SMILES: COc1cc(C(=O)/C=C/c2cccc(Nc3ccnc4cc(Cl)ccc34)c2)cc(OC)c1OC
- GI50 (SNB-19): 1180 nM
- CC50 (SNB-19; [1]): 5080 nM
- GI50 (K562): 400 nM
- CC50 (K562): > 100000 nM
- GI50 (A498): 1540 nM
- CC50 (A498): > 100000 nM
- GI50 (SK-OV-3): 1940 nM
- CC50 (SK-OV-3): 2610 nM
- GI50 (MOLT-4): 1790 nM
- CC50 (MOLT-4): > 100000 nM
- GI50 (SN12C): 1160 nM
- GI50 (HOP-92): 1470 nM
- LC50 (concentration giving 50% net cell kill) (HOP-92): > 100000 nM
- GI50 (786-0): 560 nM
- LC50 (786-0): 4890 nM
- GI50 (OVCAR-4): 1260 nM
- CC50 (OVCAR-4; [1]): 5260 nM
- GI50 (BT-549): 1230 nM
- CC50 (BT-549; [1]): 6590 nM
- GI50 (HOP-62): 680 nM
- CC50 (HOP-62; [1]): 6060 nM
- GI50 (M14): 1410 nM
- GI50 (SW-620): 450 nM
- CC50 (SW-620; [1]): > 100000 nM
- GI50 (CCRF-CEM): 360 nM
- CC50 (CCRF-CEM): > 100000 nM
- GI50 (T47D): 1220 nM
- CC50 (T47D; [1]): 8260 nM
- GI50 (SF-295): 1420 nM
- CC50 (SF-295; [1]): 6470 nM
- GI50 (ACHN): 1240 nM
- CC50 (ACHN): 4990 nM
- GI50 (KM12): 440 nM
- GI50 (HCT-116): 350 nM
- LC50 (concentration killing 50% of cells) (HCT-116): 3980 nM
- GI50 (Hs-578T): 2490 nM
- CC50 (Hs-578T; [1]): > 100000 nM
- GI50 (OVCAR-3): 390 nM
- CC50 (OVCAR-3; [1]): 3850 nM
- GI50 (HCC 2998): 1720 nM
- CC50 (HCC 2998; [1]): 5990 nM
- GI50 (NCI-H226): 1270 nM
- CC50 (NCI-H226): 6850 nM
- GI50 (Malme-3M): 1460 nM
- CC50 (Malme-3M; [1]): 7800 nM
- GI50 (SK-MEL-5): 1380 nM
- CC50 (SK-MEL-5): 5180 nM
- GI50 (SR): 320 nM
- CC50 (SR): > 100000 nM
- GI50 (COLO 205): 1340 nM
- CC50 (COLO 205; [1]): > 100000 nM
- GI50 (HT-29): 320 nM
- LC50 (HT-29): 5510 nM
